CHRM5 antagonist – blocks acetylcholine activation of human M5 receptor. P08912. CHO-hM5 cells, Fluo-8 calcium fluorescence, ACh EC80. inhibition, % at 3 µM. 360,000 compounds, 0.59% hits. AID 624040;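 active = inhibition above a per-plate cutoff, the mean of that plate's test compounds plus 3 SD, cut at about 27% in these data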;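 note: 0% = acetylcholine EC80 with DMSO and 100% = DMSO without agonist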
M5 PAM – CHRM5 positive allosteric modulation. activation, % at 3 µM. CHO-K1 hM5, Fluo-8 calcium, ACh EC20 PAM; 0% = ACh EC20, 100% = ACh EC100. 360,000 compounds, 0.3% hits;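 active = activation above the run cutoff, the mean activation of all test compounds plus 3 SD, cut at about 18% in these data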
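Probe or stimulus: acetylcholine, EC20 level; Assay system: human M5 receptor in CHO-K1 cells; Schedule: compound preincubation 140 s before EC20 acetylcholine addition; Technique: intracellular calcium via Fluo-8 fluorescence; Dosing: single-point, 3 µM nominal; Read-out basis: percent activation from peak-over-basal fluorescence ratio, scaled EC20-to-EC100 acetylcholine; Repeats: one well per compound, no replicates.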
CHRM4 agonist – agonists of human muscarinic M4 receptor (CHRM4); CHO-K1 hM4/Gqi5, Fluo-8 calcium fluorescence; vehicle 0%, full acetylcholine response 100%; activation, % at 3 µM; 360,000 compounds, 0.14% hits; AID 624127;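 active = activation above the run mean over all test wells plus 3 SD, cut at about 32% in these data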;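 note: peak over basal fluorescence ratio per well then scaled between controls; 0% = DMSO wells and 100% = acetylcholine at EC100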
Target sequence (P08173 whole entry, looked up): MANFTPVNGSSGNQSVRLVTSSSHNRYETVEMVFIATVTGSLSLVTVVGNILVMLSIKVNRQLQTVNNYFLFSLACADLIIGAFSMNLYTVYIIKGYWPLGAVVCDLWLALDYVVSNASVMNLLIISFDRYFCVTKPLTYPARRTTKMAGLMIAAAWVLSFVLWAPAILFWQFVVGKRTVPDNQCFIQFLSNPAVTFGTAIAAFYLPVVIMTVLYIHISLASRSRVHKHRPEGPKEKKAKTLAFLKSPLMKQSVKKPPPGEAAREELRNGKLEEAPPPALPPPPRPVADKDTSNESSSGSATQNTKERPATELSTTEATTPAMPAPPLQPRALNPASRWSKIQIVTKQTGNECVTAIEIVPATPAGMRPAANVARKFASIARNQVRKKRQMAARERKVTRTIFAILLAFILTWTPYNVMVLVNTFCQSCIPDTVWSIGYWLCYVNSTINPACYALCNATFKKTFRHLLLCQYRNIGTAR
CHRM4 PAM – CHRM4 positive allosteric modulation; P08173; CHO-K1 hM4/Gqi5, Fluo-8 calcium fluorescence, ACh EC20; 0% = ACh EC20, 100% = maximal ACh; activation, % at 3 µM; 360,000 compounds, 0.4% hits; AID 624126;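 active = activation above its plate's cutoff, the mean activation of sample wells plus 3 SD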
M4 antag – CHRM4 antagonism in calcium assay; CHO-hM4 cells, ACh EC80, Fluo-8 calcium fluorescence; inhibition, % at 3 µM; P08173; 360,000 compounds, 0.73% hits;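 active = inhibition above its plate's cutoff, the mean inhibition of sample wells plus 3 SD, cut at about 27% in these data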;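 note: 0% = acetylcholine EC80 with DMSO and 100% = DMSO without agonist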
CHRM5 agonist – agonists of human muscarinic M5 receptor (CHRM5) | P08912 | CHO-K1 hM5 cells, Fluo-8 calcium fluorescence; 0% DMSO wells, 100% maximal acetylcholine response | activation, % at 3 µM | 360,000 compounds, 0.19% hits | AID 624037;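 active = activation above the run's mean over test compounds plus 3 SD, cut at about 23% in these data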;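 note: signal is peak over basal fluorescence ratio across the kinetic read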
* = called active by the depositor. An excerpt weighted towards active compounds, which were near 1.8% of everything screened.

SMILES | CHRM5 antagonist | M5 PAM | CHRM4 agonist | CHRM4 PAM | M4 antag | CHRM5 agonist
CCC(C)(C)c1ccc(OCCCC[n+]2ccccc2)c(C(C)(C)CC)c1 | 21 | -20 | 8 | -16 | 22 | -10
CCN(CC)c1ccc2nc3ccc(N)cc3[n+](-c3ccccc3)c2c1 | 4 | 4 | 3 | -2 | 6 | -6
O=C1C(=O)N(CCN2CCOCC2)C(c2ccc([N+](=O)[O-])cc2)/C1=C(/O)c1ccc2c(c1)OCO2 (stereo not given) | 1 | 4 | 3 | 22* | -2 | -3
CCN(CC)S(=O)(=O)c1cccc(NC(=O)COC(=O)c2[nH]c(C)c(C(C)=O)c2C)c1 | 11 | -7 | 11 | -3 | 4 | 2
CCCC[C@@H]1Cc2[nH][nH]c(=O)c2[C@H](c2ccc3ccccc3c2)O1 | 6 | 2 | 1 | 11 | -2 | 4
Cn1ccc(C(=O)OCC(=O)Nc2cccc(Cl)c2)n1 | 6 | 1 | 2 | -1 | -1 | 0
NS(=O)(=O)c1ccc(NC(=O)CCC(=O)c2ccc(Cl)s2)cc1 | 0 | 5 | 0 | 24* | -9 | -3
CCOC(=O)N1CCC(N2C(=O)c3ccc(C(=O)NCc4ccc(F)cc4)cc3C2=O)CC1 | 0 | -2 | 1 | 3 | -3 | 2
O=c1c2c(nc3nc(NCc4ccc(Cl)cc4)[nH]n13)CCC2 | -4 | -6 | 0 | -9 | 5 | -2
C=CC[C@@H](CC(=O)N(CCO)Cc1ccccc1)C(=O)NC[C@@H](OC(=O)[C@@H](CC=C)Cc1ccc(F)cc1)c1ccccc1 | 16 | -21 | 14 | -9 | 22 | -1
COc1ccc(OC)c(NC(=O)c2nc(S(=O)(=O)Cc3ccccc3)ncc2Cl)c1 | 25 | -2 | 2 | -2 | 44* | -6
CC(C)N(C(=S)Nc1cccc(S(=O)(=O)N(C)C)c1)c1ccccc1 | 3 | 19* | 1 | 2 | -1 | 5
CCOc1ccc(OCC(=O)N2CCOCC2)cc1 | 2 | -5 | 0 | 1 | 5 | -2
O=C(Nc1ccccc1C(=O)Nc1nnc(C(F)(F)F)s1)c1ccccc1 | 36* | -24 | 10 | -4 | -10 | 1
O=C(Nc1ccc(O)c(-c2nc3ccccc3s2)c1)C1=COCCO1 | 23 | -20 | 2 | -41 | 79* | -4
Cc1csc2ncnc(N3CCN(S(=O)(=O)c4cccc(C(F)(F)F)c4)CC3)c12 | 44* | -18 | 14 | -13 | 26 | 1
CSc1ccc(CN2CCC(Oc3cccc(C(=O)N4CCCC4)c3)CC2)cc1 | 69* | -17 | 5 | -16 | 55* | -7
O=C(Cn1c(=O)oc2ccc(Cl)cc21)Nc1ccon1 | 15 | -4 | 0 | 1 | 0 | -4
CC1C(=O)NN=C1C(=O)N/N=C\c1ccc(O)cc1O (stereo not given) | -6 | 5 | 1 | 29* | -34 | -3
COc1ccc(CC(NC(C)=O)C(=O)N2CCN(C(=O)N(C(C)C)C(C)C)CC2)cc1 (stereo not given) | -7 | 12 | 2 | 3 | 29* | 1
CN(C)c1cc2c(c(N(C)C)c1)C(=O)c1ccccc1C2=O | -11 | 3 | 4 | 20* | -12 | -10
N#CC(C#N)=C1CCCc2sccc21 | 11 | 0 | 1 | 5 | -8 | -3
O=C(CN1CCCCC1)N1CCCc2ccccc21 | 8 | -4 | 0 | -3 | 13 | -6
COc1cc(C(C)=O)ccc1OCC(=O)Nc1ccc(C)c(S(=O)(=O)N2CCCCCC2)c1 | 32* | -39 | 27 | -13 | 18 | 5
Nc1nonc1-n1nnc(C(=O)N/N=C/c2ccccc2Cl)c1CN1CCOCC1 | 7 | -2 | 0 | 16* | -6 | -7
SMILES | CHRM5 antagonist | M5 PAM | CHRM4 agonist | CHRM4 PAM | M4 antag | CHRM5 agonist
CN(C)CCCNC(=O)N1c2ccccc2Sc2ccccc21 | 100* | -34 | 1 | -16 | 97* | -24
Cn1nnnc1SCCNCc1ccccc1OCc1ccc(Cl)cc1 | 7 | -4 | 4 | -27 | 27* | -2
COc1cc(/C=C2/C(=O)CNC2=O)ccc1O | -3 | 6 | 0 | 2 | 1 | 1
CC(=O)N1CCCc2cc(S(=O)(=O)N3CCCC(C(=O)N4CCN(c5cc(C)ccc5C)CC4)C3)ccc21 (stereo not given) | 21 | -18 | 37* | -27 | -14 | 2
Cc1cccc(C)c1NC(=O)C(CCc1ccccc1)N1CCC(c2ccccc2)CC1 (stereo not given) | 3 | -8 | 1 | -10 | -10 | 0
COc1cccc(-c2cnc3c(NC(C)=O)cc(-c4ccc(S(C)(=O)=O)cc4)cn23)c1 | 7 | -4 | 1 | 1 | -1 | -2
Cc1csc(SCC(=O)N(C)CC(=O)Nc2ccc(F)cc2)n1 | 7 | 3 | 0 | -4 | 4 | 1
COc1cc(-c2nc3ccccn3c2NCC2CCCO2)ccc1O (stereo not given) | 13 | -20 | 16 | -19 | 14 | 6
N#C/C(=N\Nc1ccc(S(=O)(=O)N2CCc3ccccc32)cc1)C(N)=S | 21 | -19 | 9 | -6 | 8 | 4
CCN(CC)CCC#CC(O)(c1ccccc1)c1ccccc1 | 99* | -18 | 0 | -18 | 84* | -8
O=C(COC(=O)[C@@H]1CCCN1S(=O)(=O)c1ccccc1F)NCc1ccc2c(c1)OCO2 | 4 | 0 | 5 | 5 | 2 | 5
O=C(CN1CCOCC1)N1CCOCC1 | 3 | -1 | 1 | 5 | -6 | 4
CCOC(=O)c1c(C)[nH]c(C(=O)OCC(=O)N(CC(C)C)c2c(N)n(Cc3ccccc3)c(=O)[nH]c2=O)c1C | 8 | -3 | 1 | -7 | 3 | -2
O=C(Nc1ccccc1)Nc1ccccc1NS(=O)(=O)c1cccs1 | 3 | -15 | 13 | -6 | -17 | 8
Cc1ccc(NC(=O)COC(=O)Cn2ccc(C(F)(F)F)n2)cc1Cl | -16 | 11 | 0 | 22* | -20 | 0
CN(C)CCN(Cc1ccco1)c1ccccn1 | 17 | -16 | 1 | -2 | 1 | -11
O=C(NC1CCCCC1)N1CCC(c2nc(-c3ccc(S(=O)(=O)N4CCCC4)cc3)no2)CC1 | -8 | -1 | 2 | 21 | 2 | 4
CCCC(=O)N/N=C1\CS(=O)(=O)N(C)c2ccsc21 | 2 | -3 | 3 | -18 | 51* | -1

Screening results as filed in PubChem.
